Test results as given in ChEMBL document CHEMBL1799956, “Convergent synthesis and biological evaluation of 2-amino-4-(3',4',5'-trimethoxyphenyl)-5-aryl thiazoles as microtubule targeting agents” (J Med Chem, 2011).
Active and inactive are the calls of the source. No cut-off for these calls is given here.

Legend:
[1] = tested on: HeLa; assay: Induction of apoptosis in human HeLa cells assessed as increase in cell viability at 100 nM after 48 hrs by flow cytometry in presence of pan-caspase inhibitor z-VAD.fmk; format: functional, cell-based
How it was run: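 HeLa incubated 48 h with compound at 100 nM with or without z-VAD.fmk (100 μM); viability measured, mean ± SEM of three independent experiments.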

[2] = tested on: HeLa; assay: Induction of apoptosis in human HeLa cells assessed activation of caspase 9 at 10 to 100 nM after 48 hrs by Western blot analysis
[3] = tested on: HeLa; assay: Induction of apoptosis in human HeLa cells assessed as increase in annexin-V positive cells after 24 hrs by annexin-V-FITC and propidium iodide staining based flow cytometry; format: functional, cell-based
How it was run: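 Biparametric flow cytometry after annexin-V immunolabelling plus propidium iodide, separating live, early apoptotic, late apoptotic and necrotic cells; HeLa incubated for 24 or 48 h.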

[4] = tested on: HeLa; assay: Induction of apoptosis in human HeLa cells assessed as DNA condensation at 10 uM after 24 to 48 hrs using Giemsa's staining by microscopic analysis; format: functional, cell-based
How it was run: (§1)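 HeLa treated 48 h, Giemsa stained and examined by light microscopy at 60× magnification.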

[5] = biological target: T1, Tubulin (Homo sapiens) (UniProt P68371+Q9H4B7+P0DPH7+P68366+Q13509+Q71U36+P04350+Q3ZCM7+P07437+P68363+Q9BQE3+Q6PEY2+Q13885+Q9BVA1+Q9BUF5); assay: Induction of microtubule disassembly in human HeLa cells assessed as complete loss of microtubules at 100 nM after 48 hrs using DAPI-staining by fluorescence microscopy; format: cell-based
How it was run: (§2)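 HeLa cells were exposed to 10 or 100 nM compound for 24 or 48 h, then fixed. Microtubules were stained with FITC-conjugated anti-β-tubulin antibody and imaged by confocal/fluorescence microscopy at 60× magnification.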

[6] = tested on: CCRF-CEM; assay: Fold resistance, ratio of IC50 for human vinblastine-resistant CEM/VBL100 cells overexpressing P-gp to IC50 for human CEM cells; format: functional
How it was run: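 Fold resistance taken as the ratio of IC50 in the resistant line to IC50 in the parental line, each IC50 from dose-response curves of at least three independent experiments.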

[7] = tested on: HeLa; assay: Induction of apoptosis in human HeLa cells assessed as reduction in p53 expression at […] after 48 hrs by Western blot analysis; format: functional, cell-based
How it was run: (§3)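 Western blot of HeLa whole-cell lysates, separated by SDS-PAGE and probed with antibodies to p-γH2AX Ser139, p53 and p21waf/cip1. Cells were treated at the indicated concentrations for 24 or 48 h.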

[8] = tested on: Jurkat; assay: Cell cycle arrest in human Jurkat cells assessed as decrease of cell population at G1 phase at 1 to 100 nM after 48 hrs using propidium iodide staining by flow cytometry; format: functional, cell-based
[9] = tested on: Jurkat; assay: Induction of apoptosis in human Jurkat cells assessed as multinucleation at 100 uM after 24 to 48 hrs using Giemsa's staining by microscopic analysis; format: functional, cell-based
How it was run: (§4)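 Giemsa staining, then light-microscope examination of cell morphology. HeLa and Jurkat cells were exposed to compound for 24 and 48 h. Magnification 60×.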

[10] = tested on: Jurkat; assay: Induction of apoptosis in human Jurkat cells assessed as formation of large cells at 100 uM after 24 to 48 hrs using Giemsa's staining by microscopic analysis; format: functional, cell-based; how it was run: as §4
[11] = tested on: HeLa; assay: Induction of apoptosis in human HeLa cells assessed as abnormal mitotic figures at 10 uM after 24 to 48 hrs using Giemsa's staining by microscopic analysis; format: functional, cell-based; how it was run: as §1
[12] = tested on: Jurkat; assay: Induction of apoptosis in human Jurkat cells assessed as formation of large cytoplasmic vacuoles at 100 uM after 24 to 48 hrs using Giemsa's staining by microscopic analysis; format: functional, cell-based; how it was run: as §4
[13] = biological target: T1, Tubulin (Homo sapiens); assay: Induction of microtubule disassembly in human HeLa cells assessed as complete loss of microtubules at 100 nM after 24 hrs using DAPI-staining by fluorescence microscopy; format: cell-based; how it was run: as §2
[14] = tested on: MCF7; assay: Antiproliferative activity against human MCF7 cells assessed as growth inhibition after 72 hrs by MTT assay; format: functional, cell-based; conditions: MCF7, 72 h
[15] = tested on: HeLa; assay: Cell cycle arrest in human HeLa cells assessed as increase of cell population at G2/M phase at 1 to 100 nM after 48 hrs using propidium iodide staining by flow cytometry; format: functional, cell-based
[16] = tested on: HeLa; assay: Induction of cell cycle arrest at G2/M phase in human HeLa cells assessed as increase in cyclin B1 expression after 24 to 48 hrs by Western blot analysis; format: functional, cell-based
How it was run: (§5)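 Immunoblot of HeLa lysates after 24 or 48 h of compound treatment at the indicated concentrations. Probed for cyclin B1, p-Cdc2 Y15 and Cdc25c. Slower-migrating Cdc25c bands were taken as a change in phosphorylation.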

[17] = tested on: HeLa; assay: Induction of apoptosis in human HeLa cells assessed as reduction in p53 expression at […] after 24 hrs by Western blot analysis; format: functional, cell-based; how it was run: as §3
[18] = tested on: HeLa; assay: Induction of apoptosis in human HeLa cells assessed as multinucleation at 100 uM after 24 to 48 hrs using Giemsa's staining by microscopic analysis; format: functional, cell-based; how it was run: as §4
[19] = tested on: HeLa; assay: Induction of apoptosis in human HeLa cells assessed as increase in phospho-gammaH2AX expression at […] after 24 hrs by Western blot analysis; format: functional, cell-based
How it was run: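 HeLa treated for 24 or 48 h; whole-cell lysates run on SDS-PAGE and blotted for phospho-γH2AX (Ser139).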

[20] = tested on: HeLa; assay: Cell cycle arrest in human HeLa cells assessed as decrease of cell population at S phase at 1 to 100 nM after 48 hrs using propidium iodide staining by flow cytometry; format: functional, cell-based
[21] = tested on: HL-60; assay: Antiproliferative activity against human HL60 cells assessed as growth inhibition after 72 hrs by MTT assay; format: functional, cell-based; conditions: HL-60, 72 h
[22] = Antiproliferative activity against human taxol-resistant A549-T12 cells assessed as growth inhibition after 72 hrs by MTT assay; format: functional, cell-based; conditions: A549, 72 h
[23] = tested on: HeLa; assay: Induction of apoptosis in human HeLa cells assessed activation of caspase 2 at 10 to 100 nM after 24 hrs by Western blot analysis
[24] = biological target: T1, Tubulin (Homo sapiens); assay: Induction of microtubule disassembly with spherical morphology in human HeLa cells at 10 nM after 48 hrs using DAPI-staining by fluorescence microscopy; format: cell-based; how it was run: as §2
[25] = tested on: HeLa; assay: Induction of cell cycle arrest at G2/M phase in human HeLa cells assessed as increase in cyclin B1 expression at 10 to 100 nM by Western blot analysis; format: functional, cell-based; conditions: TDE = time-dependent effect; how it was run: as §5
[26] = tested on: HeLa; assay: Cell cycle arrest in human HeLa cells assessed as decrease of cell population at G1 phase at 1 to 100 nM after 48 hrs using propidium iodide staining by flow cytometry; format: functional, cell-based
[27] = tested on: HeLa; assay: Induction of morphological changes in human HeLa cells assessed as effect on arrangement and amount of F-actin at 100 nM after 24 hrs using phalloidintetramethylrhodamine B isothiocyanate staining by microscopy; format: functional, cell-based
How it was run: (§6)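 HeLa cells were incubated with compound for 24 h. F-actin was stained with a phalloidin–tetramethylrhodamine B isothiocyanate conjugate and nuclei were counterstained with DAPI. Cells were then examined by fluorescence microscopy.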

[28] = tested on: HeLa; assay: Induction of morphological changes in human HeLa cells assessed as effect on arrangement and amount of F-actin at 10 nM after 24 hrs using phalloidintetramethylrhodamine B isothiocyanate staining by microscopy; format: functional, cell-based; how it was run: as §6

SMILES: CCOc1ccc(-c2sc(N)nc2-c2cc(OC)c(OC)c(OC)c2)cc1
- Activity [1]: inactive
- Activity [2]: inactive
- Activity [3]: Dose-dependent effect
- Activity [4]: Active
- Activity [5]: Active
- Ratio IC50 [6]: 0.9
- Activity [7]: Active
- Activity [8]: Active
- Activity [9]: Active
- Activity [10]: Active
- Activity [11]: Active
- Activity [12]: Active
- Activity [13]: Active
- IC50 [14]: 44 nM
- Activity [15]: Active
- Activity [16]: Dose-dependent effect
- Activity [17]: inactive
- Activity [18]: Active
- Activity [19]: Active
- Activity [20]: Active
- IC50 [21]: 0.9 nM
- IC50 [22]: 0.2 nM
- Activity [23]: Active
- Activity [24]: Active
- Activity [25]: tde
- Activity [26]: Active
- Activity [27]: Active
- Activity [28]: Active
